Results taken from ChEMBL document CHEMBL2331363, “Synthesis of a 2,4,6-trisubstituted 5-cyano-pyrimidine library and evaluation of its immunosuppressive activity in a Mixed Lymphocyte Reaction assay” (Bioorg Med Chem, 2013).

What was measured:
[1] = Immunosuppressive activity in human RPMI1788 cells cocultured with human PBMC assessed as inhibition of [3H]thymidine incorporation incubated for 6 days prior to [3H]thymidine addition measured after 18 hrs by liquid scintillation counting; type: functional, cell-based; conditions: RPMI-1788
Outline: (§1)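 Effector PBMCs from heparinized healthy-donor blood were isolated over Lymphoprep and held at 1.2 × 10⁶ cells/mL in RPMI-1640 with 10% heat-inactivated FCS. Mitomycin-treated stimulator cells were at 0.45 × 10⁶ cells/mL. Cells were mixed with diluted compound and cultured at 37 °C, 5% CO₂. (methyl-³H)thymidine was added for the final 18 h, and filter-harvested cpm were counted by scintillation. Compounds were screened at one concentration, then dose-response IC₅₀ was determined. Values are means of two independent experiments.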

[2] = Cytotoxicity against human Jurkat T cells after 48 hrs by WST1 assay; type: cell-based
Outline: (§2)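 Jurkat T cells were seeded at 5.10⁴ cells per well and exposed to serial compound dilutions for 48 h at 37 °C and 5% CO₂. Part of the medium was removed, WST-1 tetrazolium salt was added, and cells were incubated further. Absorbance was read at 450 nm. Results are % cytotoxicity at each concentration, with CC₅₀ calculated.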

[3] = Growth inhibition of human Jurkat T cells at 10 uM after 48 hrs by WST1 assay; type: cell-based; outline: as §2
[4] = Immunosuppressive activity in human RPMI1788 cells cocultured with human PBMC assessed as inhibition of [3H]thymidine incorporation at 10 uM incubated for 6 days prior to [3H]thymidine addition measured after 18 hrs by liquid scintillation counting; type: functional; conditions: RPMI-1788; outline: as §1

Row | Structure (SMILES) | IC50 [1] | CC50 at 48 h [2] | inhibition at 48 h, 10 µM [3] | inhibition at 10 µM [4]
1 | Cn1c(SCc2ccccc2)nc(-c2cccc(Cl)c2)c(C#N)c1=O | > 10 µM | – | – | 7%
2 | COc1nc(SCc2ccccc2)nc(-c2ccc(Cl)cc2)c1C#N | > 10 µM | – | – | 10%
3 | CCCn1c(SCc2ccccc2)nc(-c2cccc(Cl)c2)c(C#N)c1=O | > 10 µM | – | – | 9%
4 | CC(C)Nc1nc(Nc2ccc(Cl)cc2)nc(-c2ccc(Cl)cc2)c1C#N | > 10 µM | – | – | 0%
5 | COc1ccc(-c2nc(SCc3ccccc3)nc(N3CCSCC3)c2C#N)cc1 | > 10 µM | – | – | 13%
6 | COc1ccc(-c2nc(SCc3ccccc3)n(C)c(=O)c2C#N)cc1 | > 10 µM | – | – | 5%
7 | CCOc1nc(Nc2ccc(Cl)cc2)nc(-c2ccc(Cl)cc2)c1C#N | > 10 µM | – | – | 0%
8 | Cc1ccc(Nc2nc(-c3ccc(Cl)cc3)c(C#N)c(=O)[nH]2)cc1 | > 10 µM | – | – | 20%
9 | CCOc1nc(Nc2ccc(Cl)cc2)nc(-c2ccccc2)c1C#N | > 10 µM | – | – | 38%
10 | CC(C)Nc1nc(SCc2ccccc2)nc(-c2ccc(Cl)cc2)c1C#N | > 10 µM | – | – | 48%
11 | COc1ccc(-c2nc(SCc3ccccc3)nc(N3CCC(Cc4ccccc4)CC3)c2C#N)cc1 | > 10 µM | – | – | 31%
12 | Cc1ccc(Nc2nc(-c3ccc(Cl)cc3)c(C#N)c(N3CCCCC3)n2)cc1 | > 10 µM | – | – | 0%
13 | CCCOc1nc(Nc2ccc(Cl)cc2)nc(-c2ccccc2)c1C#N | > 10 µM | – | – | 44%
14 | Cn1c(SCc2ccccc2)nc(-c2ccc(Cl)cc2)c(C#N)c1=O | > 10 µM | – | – | 0%
15 | COc1ccc(-c2nc(SCc3ccccc3)nc(N3CCC(c4ccccc4)CC3)c2C#N)cc1 | > 10 µM | – | – | 31%
16 | N#Cc1c(-c2ccc(Cl)cc2)nc(Nc2cccc(F)c2)[nH]c1=O | > 10 µM | – | – | 0%

Row | Structure (SMILES) | IC50 [1] | CC50 at 48 h [2] | inhibition at 48 h, 10 µM [3] | inhibition at 10 µM [4]
17 | N#Cc1c(-c2ccc(Cl)cc2)nc(Nc2ccc(Cl)cc2)[nH]c1=O | > 10 µM | – | – | 18%
18 | N#Cc1c(-c2ccc(Cl)cc2)nc(SCc2ccccc2)nc1N1CCC(Cc2ccccc2)CC1 | > 10 µM | – | – | 17%
19 | CCc1cccc(Nc2nc(-c3ccc(Cl)cc3)c(C#N)c(=O)[nH]2)c1 | > 10 µM | – | – | 33%
20 | N#Cc1c(-c2ccc(Cl)cc2)nc(SCc2ccccc2)nc1N1CCCC(C(N)=O)C1 (stereo unspecified) | > 10 µM | – | – | 64%
21 | N#Cc1c(OCc2ccccc2)nc(Nc2ccc(Cl)cc2)nc1-c1ccc(Cl)cc1 | > 10 µM | – | – | 26%
22 | CCOc1nc(SCc2ccccc2)nc(-c2ccc(Cl)cc2)c1C#N | > 10 µM | – | – | 13%
23 | COc1ccc(-c2nc(SCc3ccc(Br)cc3)nc(N3CCOCC3)c2C#N)cc1 | > 10 µM | – | – | 36%
24 | N#Cc1c(-c2ccc(Cl)cc2)nc(Nc2ccc(Cl)cc2)nc1N1CCCCC1 | > 10 µM | – | – | 15%
25 | N#Cc1c(OCc2ccccc2)nc(SCc2ccccc2)nc1-c1ccc(Cl)cc1 | > 10 µM | – | – | 22%
26 | COc1ccc(-c2nc(Nc3ccc(Cl)cc3)[nH]c(=O)c2C#N)cc1 | > 10 µM | – | – | 0%
27 | COc1ccc(-c2nc(SCc3ccccc3)nc(NCCc3ccccc3)c2C#N)cc1 | > 10 µM | – | – | 11%
28 | CCn1c(SCc2ccccc2)nc(-c2ccc(OC)cc2)c(C#N)c1=O | > 10 µM | – | – | 12%
29 | CCOc1nc(SCc2ccccc2)nc(-c2ccc(OC)cc2)c1C#N | > 10 µM | – | – | 46%
30 | N#Cc1c(-c2cccc(Cl)c2)nc(Nc2ccc(Cl)cc2)[nH]c1=O | > 10 µM | – | – | 14%
31 | N#Cc1c(-c2ccc(Cl)cc2)nc(SCc2ccccc2)n(Cc2ccccc2)c1=O | > 10 µM | – | – | 14%

Second part, led by results:

Row | IC50 [1] | Structure (SMILES) | CC50 at 48 h [2] | inhibition at 48 h, 10 µM [3] | inhibition at 10 µM [4]
32 | 6.4 µM | N#Cc1c(NC2CCCCC2)nc(SCc2ccccc2)nc1-c1ccc(Cl)cc1 | > 10 µM | 0% | 56%
33 | > 10 µM | N#Cc1c(-c2ccc(Cl)cc2)nc(Nc2ccccc2)[nH]c1=O | – | – | 8%
34 | > 10 µM | COc1ccc(-c2nc(SCc3ccccc3)nc(N3CCC(C)CC3)c2C#N)cc1 | – | – | 35%
35 | > 10 µM | N#Cc1c(NC2CCCCC2)nc(Nc2ccc(Cl)cc2)nc1-c1ccc(Cl)cc1 | – | – | 1%
36 | > 10 µM | N#Cc1c(-c2ccccc2)nc(Nc2ccc(Cl)cc2)[nH]c1=O | – | – | 0%
37 | 3.4 µM | C=CCSc1nc(-c2ccc(OC)cc2)c(C#N)c(N2CCOCC2)n1 | > 10 µM | 5% | 82%
38 | > 10 µM | N#Cc1c(-c2ccc(Cl)cc2)nc(Nc2ccc(Cl)cc2)nc1N1CCOCC1 | – | – | 45%
39 | > 10 µM | Cc1ccc(Nc2nc(-c3ccccc3)c(C#N)c(=O)[nH]2)cc1 | – | – | 11%
40 | > 10 µM | CCOc1nc(SCc2ccccc2)nc(-c2cccc(Cl)c2)c1C#N | – | – | 10%
41 | > 10 µM | CCn1c(SCc2ccccc2)nc(-c2ccc(Cl)cc2)c(C#N)c1=O | – | – | 5%
42 | 2.3 µM | CCCCSc1nc(-c2ccc(OC)cc2)c(C#N)c(N2CCOCC2)n1 | > 10 µM | 13% | 67%
43 | 5 µM | COc1ccc(-c2nc(SCc3ccccc3)nc(NCc3cccs3)c2C#N)cc1 | > 10 µM | 13% | 65%
44 | 4.9 µM | COc1ccc(-c2nc(SCc3ccccc3)nc(N3CCC(C(N)=O)CC3)c2C#N)cc1 | > 10 µM | 12% | 73%
45 | > 10 µM | COc1nc(Nc2ccc(Cl)cc2)nc(-c2ccc(Cl)cc2)c1C#N | – | – | 0%
46 | 3.9 µM | COc1ccc(-c2nc(SCCc3ccccc3)nc(N3CCOCC3)c2C#N)cc1 | > 10 µM | 9% | 62%
47 | 5.5 µM | N#Cc1c(-c2cccc(Cl)c2)nc(SCc2ccccc2)nc1N1CCOCC1 | > 10 µM | 15% | 80%
48 | 2.5 µM | COc1ccc(-c2nc(SCc3ccccc3)nc(NCc3ccccc3)c2C#N)cc1 | > 10 µM | 5% | 73%
49 | 8.3 µM | N#Cc1c(-c2ccc(Cl)cc2)nc(SCc2ccccc2)nc1N1CCOCC1 | > 10 µM | 5% | 63%
50 | 6.2 µM | N#Cc1c(-c2ccccc2)nc(Nc2ccc(Cl)cc2)nc1N1CCCCC1 | > 10 µM | 9% | 70%
51 | 5.3 µM | CCCCCCSc1nc(-c2ccc(OC)cc2)c(C#N)c(N2CCOCC2)n1 | > 10 µM | 13% | 69%
52 | 2.1 µM | COc1ccc(-c2nc(SCc3ccccc3)nc(N3CCC(C(=O)c4ccccc4)CC3)c2C#N)cc1 | > 10 µM | 2% | 63%
53 | 4.3 µM | Cc1ccc(Nc2nc(-c3ccccc3)c(C#N)c(N3CCCCC3)n2)cc1 | > 10 µM | 10% | 88%
54 | 4.9 µM | COc1ccc(-c2nc(SC)nc(N3CCOCC3)c2C#N)cc1 | > 10 µM | 6% | 80%
55 | 5.7 µM | CC(C)Nc1nc(Nc2ccc(Cl)cc2)nc(-c2ccccc2)c1C#N | – | – | 72%
56 | 9.8 µM | N#Cc1c(-c2ccc(Cl)cc2)nc(SCc2ccccc2)nc1N1CCC(C(=O)c2ccccc2)CC1 | > 10 µM | 6% | 55%
57 | 6.4 µM | N#Cc1c(-c2ccc(Cl)cc2)nc(SCc2ccccc2)nc1N1CCC(C(N)=O)CC1 | > 10 µM | 19% | 57%
